Three compounds from ChEMBL document CHEMBL2021777 (J Med Chem, 2012) can be followed below.

Each structure is given as a SMILES string. pEC50, pIC50, pKi: −log10 of the molar value. The source made the active and inactive calls. No cut-off for these calls is given here. A value given as a limit tells only on which side of the number the result lay.

As usually defined, the pKi is the negative decadic logarithm of the Ki, by convention in mol/L. Higher therefore signals a low Ki. A word on the pEC50: it is −log10 of the EC50, conventionally taken in molar units. Usually pIC50 stands for the IC50 on a negative log10 scale, so that one unit is a factor of ten. As a reminder, the inhibition is the drop in the measured response relative to a control, in per cent.

Series [1] has as its target Neuronal acetylcholine receptor; alpha4/beta2 (Rattus norvegicus, UniProt P09483+P12390). In words: Displacement of [3H] epibatidine from rat alpha4beta2* nAChR in rat forebrain by beta scintillation counting.
A further series is filed under the species Rattus norvegicus. Briefly: Selectivity ratio of Ki for rat alpha3beta4 to Ki for rat alpha4beta2. Put shortly: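 Ki values from [3H]epibatidine competition binding at heterologously expressed rat nAChR subtypes, using the PDSP protocol; selectivity taken as the α3β4/α4β2 Ki ratio.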
The target in series [2] is T1, Neuronal acetylcholine receptor; alpha4/beta2 (Homo sapiens, UniProt P17787+P43681). In words: Agonist activity at human alpha4beta2 nAChR expressed in SH-EP1 cells assessed as 86Rb+ ion efflux after 9.5 mins by flip-plate technique. It counts as functional, cell-based. Put shortly: (§1)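 SH-EP1 human epithelial cells stably transfected with separate human α4 and β2 subunit cDNAs express a mixed population of high-sensitivity (2:3 α4:β2) and low-sensitivity (3:2) α4β2-nAChRs. Cells were kept at low passage (1−26 from frozen stocks). Function was read as 86Rb+ ion flux.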
T1 sequence (P17787 whole entry): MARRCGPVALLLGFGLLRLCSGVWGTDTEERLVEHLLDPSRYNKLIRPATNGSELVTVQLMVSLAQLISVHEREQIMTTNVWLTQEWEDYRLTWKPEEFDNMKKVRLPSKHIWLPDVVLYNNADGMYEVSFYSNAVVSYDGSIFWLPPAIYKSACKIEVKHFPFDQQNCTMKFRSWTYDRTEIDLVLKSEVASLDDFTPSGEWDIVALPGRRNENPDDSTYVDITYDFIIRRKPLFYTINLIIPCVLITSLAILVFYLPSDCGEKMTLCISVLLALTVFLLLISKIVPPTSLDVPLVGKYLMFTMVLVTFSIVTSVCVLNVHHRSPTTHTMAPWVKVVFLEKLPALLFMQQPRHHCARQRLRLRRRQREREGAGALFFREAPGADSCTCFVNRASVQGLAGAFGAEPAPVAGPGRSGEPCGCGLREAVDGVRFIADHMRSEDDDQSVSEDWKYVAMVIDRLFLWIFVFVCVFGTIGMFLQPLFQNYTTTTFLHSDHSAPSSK
T1 sequence (P43681 whole entry): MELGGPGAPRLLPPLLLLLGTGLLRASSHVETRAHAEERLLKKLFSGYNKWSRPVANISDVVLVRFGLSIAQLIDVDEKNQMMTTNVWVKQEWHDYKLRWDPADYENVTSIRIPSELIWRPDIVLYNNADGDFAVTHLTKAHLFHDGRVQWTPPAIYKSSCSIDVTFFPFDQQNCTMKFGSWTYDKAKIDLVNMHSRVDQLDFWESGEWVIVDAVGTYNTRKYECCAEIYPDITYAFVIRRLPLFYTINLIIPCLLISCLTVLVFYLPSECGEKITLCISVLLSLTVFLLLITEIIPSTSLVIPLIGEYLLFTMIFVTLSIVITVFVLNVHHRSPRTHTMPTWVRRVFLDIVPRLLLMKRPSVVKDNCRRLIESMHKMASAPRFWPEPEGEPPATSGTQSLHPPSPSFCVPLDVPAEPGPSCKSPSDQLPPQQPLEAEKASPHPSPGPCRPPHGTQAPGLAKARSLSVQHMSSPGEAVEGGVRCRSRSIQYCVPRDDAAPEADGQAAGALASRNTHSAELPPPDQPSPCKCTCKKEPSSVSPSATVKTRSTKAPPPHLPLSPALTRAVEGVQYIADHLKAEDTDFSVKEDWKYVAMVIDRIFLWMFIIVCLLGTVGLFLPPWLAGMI

The target of series [3] is T1, Neuronal acetylcholine receptor; alpha4/beta2. Briefly: Antagonist activity at human alpha4beta2 nAChR expressed in SH-EP1 cells assessed as inhibition of carbamylcholine induced 86Rb+ ion efflux preincubated for 10 mins prior to carbamylcholine-induction measured after 5 mins by flip-plate technique. It counts as functional, cell-based. Put shortly: as §1
Series [4] has as its target Acetylcholine receptor; alpha1/beta1/delta/gamma (Homo sapiens) (UniProt P02708+P07510+P11230+Q07001). In words: Antagonist activity at human alpha1beta1gammadelta nAChR expressed in TE671/RD cells at 10 uM by 86Rb+ flux assay. It counts as functional, cell-based. Put shortly:
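Human clonal TE671/RD cells endogenously express muscle-type α1*-nAChRs (α1, β1, γ, δ). Cells were kept at low passage (1−26 from frozen stocks). Function was read as 86Rb+ efflux, with agonist and antagonist modes tested up to 10 μM.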

Series [5] deals with Neuronal acetylcholine receptors; alpha-3/beta-4, alpha-5, beta-2 (Homo sapiens) (UniProt P17787+P30926+P32297+P30532). In words: Agonist activity at alpha3beta4alpha5beta2 in human SH-SY5Y cells at 10 uM by 86Rb+ flux assay. It counts as functional, cell-based. Put shortly:
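Human neuroblastoma SH-SY5Y cells endogenously express α3β4* nAChRs (α3, β4, probably α5, sometimes β2); their α7 receptors give no signal under these conditions. Cells were kept at low passage (1−26 from frozen stocks). Function was read as 86Rb+ efflux, with agonist and antagonist modes tested up to 10 μM.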

The next series deals with Mus musculus. Briefly: Ex-vivo beta2* nAChR receptor occupancy in mouse brain at 10 mg/kg, ip administered 30 mins prior to testing. It counts as functional. As to conditions: route intraperitoneal. Put shortly:
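Mice dosed at 10 mg/kg, or water, by intraperitoneal injection 30 min before brain collection (the forced-swim time point); ex vivo β2*-nAChR occupancy measured in brain.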

Series [6] deals with 5-hydroxytryptamine receptor 1E (Homo sapiens) (UniProt P28566). In words: Displacement of [3H]5-HT from 5-HT1E at 10 uM. Background: Loss of bound radioactivity is the signal in a displacement assay; it reports binding, not function.
Sequence of 5-hydroxytryptamine receptor 1E (Homo sapiens) (P28566 whole entry): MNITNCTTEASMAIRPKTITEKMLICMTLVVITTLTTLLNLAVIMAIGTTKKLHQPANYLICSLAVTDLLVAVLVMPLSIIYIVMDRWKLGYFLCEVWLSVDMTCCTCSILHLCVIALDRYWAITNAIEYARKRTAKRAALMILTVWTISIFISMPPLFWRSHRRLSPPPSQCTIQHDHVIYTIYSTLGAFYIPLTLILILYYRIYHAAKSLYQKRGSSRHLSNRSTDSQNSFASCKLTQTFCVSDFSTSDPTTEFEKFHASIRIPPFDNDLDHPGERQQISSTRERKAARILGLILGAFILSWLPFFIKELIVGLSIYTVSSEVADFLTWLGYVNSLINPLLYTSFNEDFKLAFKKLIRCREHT
Series [7] has as its target T2, 5-hydroxytryptamine receptor 3A (Homo sapiens) (UniProt P46098).
T2 sequence (whole entry): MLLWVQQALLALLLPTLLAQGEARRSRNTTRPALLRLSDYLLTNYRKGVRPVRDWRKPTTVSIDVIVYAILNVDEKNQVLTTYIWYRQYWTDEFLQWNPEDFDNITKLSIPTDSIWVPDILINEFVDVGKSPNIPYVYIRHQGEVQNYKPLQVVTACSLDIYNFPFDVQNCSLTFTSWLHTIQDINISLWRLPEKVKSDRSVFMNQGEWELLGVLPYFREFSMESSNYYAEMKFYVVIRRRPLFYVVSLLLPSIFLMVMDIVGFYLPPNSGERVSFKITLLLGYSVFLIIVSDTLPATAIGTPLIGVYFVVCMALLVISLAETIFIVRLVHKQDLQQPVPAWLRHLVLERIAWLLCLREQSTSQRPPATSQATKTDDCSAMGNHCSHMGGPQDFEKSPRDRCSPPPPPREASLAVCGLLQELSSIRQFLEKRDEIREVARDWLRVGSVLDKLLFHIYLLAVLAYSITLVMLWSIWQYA
Briefly: Displacement of [3H]LY278584 from 5-HT3 at 10 uM.

Series [8] concerns the target D(3) dopamine receptor (Homo sapiens) (UniProt P35462). In words: Displacement of [3H]N-methylspiperone from D3 at 10 uM.
Series [9] addresses Beta-3 adrenergic receptor (Homo sapiens) (UniProt P13945). In words: Displacement of [125I]Iodopindolol from beta3 adrenergic receptor at 10 uM.
In series [10] the target is T3, Muscarinic acetylcholine receptor M5 (Homo sapiens) (UniProt P08912).
T3 sequence (whole entry): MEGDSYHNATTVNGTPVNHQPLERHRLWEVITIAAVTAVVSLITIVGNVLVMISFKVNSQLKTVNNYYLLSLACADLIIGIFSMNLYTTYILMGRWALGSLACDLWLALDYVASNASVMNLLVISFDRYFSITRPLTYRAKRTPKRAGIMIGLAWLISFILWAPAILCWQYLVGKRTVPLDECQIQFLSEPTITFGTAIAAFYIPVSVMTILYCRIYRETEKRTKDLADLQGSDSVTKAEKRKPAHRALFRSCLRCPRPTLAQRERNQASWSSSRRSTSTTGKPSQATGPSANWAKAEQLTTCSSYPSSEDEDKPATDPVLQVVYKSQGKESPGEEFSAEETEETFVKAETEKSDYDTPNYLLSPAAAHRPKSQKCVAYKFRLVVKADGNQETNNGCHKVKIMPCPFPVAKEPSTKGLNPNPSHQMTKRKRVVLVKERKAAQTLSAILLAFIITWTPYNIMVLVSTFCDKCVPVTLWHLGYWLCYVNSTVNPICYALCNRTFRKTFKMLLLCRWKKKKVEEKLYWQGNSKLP
Briefly: Displacement of [3H]QNB from M5 receptor at 10 uM.

Series [11] in a line: Displacement of [3H]DTG from sigma2 receptor at 10 uM.
The target in a further series is Cytochrome P450 2C19 (Homo sapiens, UniProt P33261). In words: Inhibition of CYP2C19 up to 10 uM. It counts as ADME. Put shortly:
(§2)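 Percent inhibition of CYP isoforms (CYP1A, CYP2C9, CYP2C19, CYP2D6, CYP3A; CYP1A2 reported) with test compound at concentrations up to 10 μM.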

Another series has as its target Cytochrome P450 2D6 (Homo sapiens, UniProt P10635). Briefly: Inhibition of CYP2D6 up to 10 uM. It counts as ADME. Put shortly: as §2
The next series addresses hERG (KCNH2) (Homo sapiens, UniProt Q12809). In words: Inhibition of human ERG expressed in CHO cells at 10 uM by patch clamp electrophysiology assay. It counts as cell-based. As to conditions: CHO cells expressing human ERG. The procedure, abridged: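 Automated patch-clamp electrophysiology on hERG K+ channels in CHO cell lines; inhibition measured at three concentrations: 0.1, 1 and 10 μM.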
On the technique in general: The patch-clamp technique gives a direct electrical read-out from membranes.

Sequence of Beta-3 adrenergic receptor (Homo sapiens) (P13945 whole entry, looked up): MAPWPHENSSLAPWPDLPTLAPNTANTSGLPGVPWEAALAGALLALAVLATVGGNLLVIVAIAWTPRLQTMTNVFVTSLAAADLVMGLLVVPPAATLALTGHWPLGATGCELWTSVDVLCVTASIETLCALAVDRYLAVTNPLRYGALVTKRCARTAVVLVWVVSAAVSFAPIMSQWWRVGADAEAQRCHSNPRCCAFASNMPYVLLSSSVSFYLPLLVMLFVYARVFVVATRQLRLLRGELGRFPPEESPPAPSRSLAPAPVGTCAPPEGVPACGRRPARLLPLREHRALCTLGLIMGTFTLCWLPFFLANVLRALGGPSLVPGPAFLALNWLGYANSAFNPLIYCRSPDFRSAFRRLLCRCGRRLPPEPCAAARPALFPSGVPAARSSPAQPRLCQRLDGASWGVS
Sequence of hERG (KCNH2) (Q12809 whole entry): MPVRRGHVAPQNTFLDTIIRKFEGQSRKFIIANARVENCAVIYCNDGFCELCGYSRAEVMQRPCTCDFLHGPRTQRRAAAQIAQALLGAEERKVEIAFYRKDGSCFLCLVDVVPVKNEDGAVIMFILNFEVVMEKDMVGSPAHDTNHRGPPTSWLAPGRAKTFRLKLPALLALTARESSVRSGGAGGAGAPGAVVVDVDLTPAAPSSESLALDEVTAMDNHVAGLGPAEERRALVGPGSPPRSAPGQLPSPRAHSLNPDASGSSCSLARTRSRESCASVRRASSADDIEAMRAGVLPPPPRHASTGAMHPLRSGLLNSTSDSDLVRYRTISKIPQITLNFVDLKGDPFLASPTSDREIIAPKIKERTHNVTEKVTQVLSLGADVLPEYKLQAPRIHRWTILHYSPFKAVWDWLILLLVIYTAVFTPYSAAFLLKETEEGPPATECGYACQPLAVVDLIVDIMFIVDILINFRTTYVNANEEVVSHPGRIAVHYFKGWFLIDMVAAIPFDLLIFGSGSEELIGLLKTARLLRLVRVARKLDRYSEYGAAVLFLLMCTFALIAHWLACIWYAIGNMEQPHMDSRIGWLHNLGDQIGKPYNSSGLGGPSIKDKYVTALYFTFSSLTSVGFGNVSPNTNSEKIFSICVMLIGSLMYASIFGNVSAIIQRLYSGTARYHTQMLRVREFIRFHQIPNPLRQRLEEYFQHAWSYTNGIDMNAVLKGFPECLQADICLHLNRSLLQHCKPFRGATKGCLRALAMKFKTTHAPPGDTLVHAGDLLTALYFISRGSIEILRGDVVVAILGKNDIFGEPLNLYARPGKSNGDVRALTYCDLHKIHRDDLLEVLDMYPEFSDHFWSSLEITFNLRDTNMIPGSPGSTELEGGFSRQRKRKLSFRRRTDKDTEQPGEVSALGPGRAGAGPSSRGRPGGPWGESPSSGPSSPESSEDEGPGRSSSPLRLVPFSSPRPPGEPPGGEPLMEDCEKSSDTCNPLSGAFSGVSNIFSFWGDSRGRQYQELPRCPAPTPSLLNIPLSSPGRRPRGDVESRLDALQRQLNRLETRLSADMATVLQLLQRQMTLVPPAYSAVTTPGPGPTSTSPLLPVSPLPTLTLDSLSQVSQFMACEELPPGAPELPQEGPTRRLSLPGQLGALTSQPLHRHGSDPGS
Sequence of Cytochrome P450 2D6 (P10635 whole entry): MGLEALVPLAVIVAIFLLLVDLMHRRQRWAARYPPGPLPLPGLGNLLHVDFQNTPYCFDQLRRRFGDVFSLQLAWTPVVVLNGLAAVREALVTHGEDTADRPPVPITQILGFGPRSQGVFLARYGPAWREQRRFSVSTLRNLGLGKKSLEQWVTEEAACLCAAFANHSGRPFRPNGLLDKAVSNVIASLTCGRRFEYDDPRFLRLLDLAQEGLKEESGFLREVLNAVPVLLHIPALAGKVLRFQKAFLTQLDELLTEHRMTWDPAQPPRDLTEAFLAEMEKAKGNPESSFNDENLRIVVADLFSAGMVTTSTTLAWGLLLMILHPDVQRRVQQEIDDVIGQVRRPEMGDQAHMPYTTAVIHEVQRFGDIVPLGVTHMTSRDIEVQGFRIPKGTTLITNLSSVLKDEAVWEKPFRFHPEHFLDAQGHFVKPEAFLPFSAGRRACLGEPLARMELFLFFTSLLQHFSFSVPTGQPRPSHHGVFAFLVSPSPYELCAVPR
Sequence of Cytochrome P450 2C19 (P33261 whole entry, canonical isoform): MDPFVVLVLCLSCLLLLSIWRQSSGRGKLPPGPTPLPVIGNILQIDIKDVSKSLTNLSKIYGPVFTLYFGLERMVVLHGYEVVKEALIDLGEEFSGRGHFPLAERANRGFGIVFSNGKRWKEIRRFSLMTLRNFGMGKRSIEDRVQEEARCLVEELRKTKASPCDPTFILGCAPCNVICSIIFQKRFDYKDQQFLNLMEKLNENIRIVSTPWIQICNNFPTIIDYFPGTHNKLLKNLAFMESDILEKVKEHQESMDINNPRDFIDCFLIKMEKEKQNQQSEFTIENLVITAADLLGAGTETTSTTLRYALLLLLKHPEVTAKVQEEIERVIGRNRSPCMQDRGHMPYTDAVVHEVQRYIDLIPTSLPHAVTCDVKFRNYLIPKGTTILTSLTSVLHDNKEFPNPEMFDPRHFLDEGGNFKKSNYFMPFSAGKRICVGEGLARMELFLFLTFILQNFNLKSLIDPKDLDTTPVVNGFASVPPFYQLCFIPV
Sequence of D(3) dopamine receptor (Homo sapiens) (P35462 whole entry): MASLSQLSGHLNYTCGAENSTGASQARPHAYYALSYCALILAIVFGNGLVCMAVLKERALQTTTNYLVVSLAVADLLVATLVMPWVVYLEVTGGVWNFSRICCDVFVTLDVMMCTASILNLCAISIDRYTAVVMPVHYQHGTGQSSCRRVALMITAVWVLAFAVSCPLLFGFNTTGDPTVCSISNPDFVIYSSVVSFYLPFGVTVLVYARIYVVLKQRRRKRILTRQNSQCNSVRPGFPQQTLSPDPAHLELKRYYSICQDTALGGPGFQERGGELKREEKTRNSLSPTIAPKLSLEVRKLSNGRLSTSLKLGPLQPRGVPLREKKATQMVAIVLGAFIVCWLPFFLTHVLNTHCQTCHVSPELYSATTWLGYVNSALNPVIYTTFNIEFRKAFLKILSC

In the case of `CNC(=O)OCC[C@H]1C[C@@H]1c1cncc(OC[C@@H]2CCN2)c1`, in series [1], the pKi is 8.77. Besides, the Ratio Ki in the series filed under Rattus norvegicus was > 100000. Moreover, the pEC50 in series [2] is 7.80. For the same compound, the pIC50 in series [3] was 7.74. The outcome in [4] and in [5] was inactive. The same compound yielded an Activity in the series with Mus musculus of 65%. For the same compound, the inhibition was -8.2% in series [6]; 23.5% in [7]; 12.3% in series [8]; 10.6% in series [9]; -8.7% in [10]; -4.2% in series [11]. In addition, the “inhibition (INH)” value against Cytochrome P450 2C19 and against Cytochrome P450 2D6 was “<= 25%” in each case. In addition, on hERG (KCNH2), the inhibition at 10 µM worked out at 16.6%.
`OCC[C@H]1C[C@@H]1c1cncc(OC[C@@H]2CCN2)c1` had a pKi in series [1] of 9.30. Further, in the series filed under Rattus norvegicus, the Ratio Ki came out at 65200. Also, the pEC50 in [2] was 7.99. The pIC50 in series [3] was 8.03. For the same compound, the result in series [4] and in [5] was inactive. Besides, the Activity in the series on Mus musculus is 85%. The inhibition in series [6] is 6.7%; in series [7] it was 38.3%; in series [8] it was 66.2%; in [9] it was 24.3%; in series [10], -4.4%; in series [11], 10%. Further, the “inhibition (INH)” value on Cytochrome P450 2C19 and on Cytochrome P450 2D6 was “<= 25%” each time. In addition, the inhibition at 10 µM against hERG (KCNH2) turned out to be 19.1%.
`COCC[C@H]1C[C@@H]1c1cncc(OC[C@@H]2CCN2)c1` gave a pKi in series [1] of 9.52. In the series filed under Rattus norvegicus, the Ratio Ki is > 100000. In addition, the pEC50 in [2] was 7.76. For the same compound, the negative logarithm of the IC50 (pIC50) in series [3] was 8.25. Further, the outcome in [4] and in [5] was inactive. Besides, in the series with Mus musculus, the Activity was 85%. Also, the inhibition in series [6] is 13.4%; in [7], 42.4%; in series [8], 84.5%; in series [9] it was 25.3%; in series [10] it was -1.1%; in [11], 15%. Besides, the “inhibition (INH)” value against Cytochrome P450 2C19 and against Cytochrome P450 2D6 was “<= 25%” throughout. Further, at hERG (KCNH2), the inhibition at 10 µM turned out to be 13.7%.
